Series [1] deals with Liver microsome. In words: Drug level in Sprague-Dawley rat liver microsomes treated with [14C]-rivoglitazone at 20 uM after 2 hrs by radio-HPLC/LC-MS/MS analysis in presence of NADPH-generating system/SAM. It counts as ADME. The gist of the method:
(§1)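 Pooled male liver microsomes (1 mg/ml protein; rat from 94 Sprague-Dawley, monkey from 8 cynomolgus, human from 23 donors) were incubated with [¹⁴C]rivoglitazone (20 μM). Buffer: 10 mM potassium phosphate (pH 7.4). Cofactors: NADPH-generating system (2 mM NADP⁺, 20 mM G6P, 2 U/ml G6PDH, 10 mM MgCl₂), with or without 2 mM SAM. Incubation 2 h at 37°C with shaking; controls lacked NADPH system and SAM alone. Acetonitrile stop, radio-HPLC plus LC-MS.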
(In general: Liver microsomes are a subcellular fraction often used to study metabolism.)

Series [2] relates to Liver microsome. In words: Drug level in human liver microsomes treated with [14C]-rivoglitazone at 20 uM after 2 hrs by radio-HPLC/LC-MS/MS analysis in presence of NADPH-generating system/SAM. The series is classed as ADME. The gist of the method: as §1
In series [3] the test system is Hepatocyte. In words: Drug level in rat hepatocytes treated with [14C]-rivoglitazone at 30 uM after 3 hrs by radio-HPLC/LC-MS/MS analysis in presence of NADPH-generating system/SAM. The series is classed as ADME, cell-based.
Series [4] in a line: Drug level in cynomolgus monkey liver microsomes treated with [14C]-rivoglitazone at 20 uM after 2 hrs by radio-HPLC/LC-MS/MS analysis in presence of NADPH-generating system/SAM. It counts as ADME, Macaca fascicularis. The gist of the method:
as §1

Series [5] deals with Hepatocyte. The experiment in a line: Drug level in human hepatocytes treated with [14C]-rivoglitazone at 30 uM after 3 hrs by radio-HPLC/LC-MS/MS analysis in presence of NADPH-generating system/SAM. The series is classed as ADME, cell-based.
A short description of series [6]: Retention time of the compound by LC-MS/MS analysis. It counts as physicochemical. The gist of the method: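 LC-MS/MS used a YMC-Pack ODS-A column (1.5 × 150 mm, 5 μm) at 30°C, 0.1 ml/min. Mobile phase was water and acetonitrile, each with 0.01% TFA. Gradient: 12→60% B over 30 min, →90% B over 5 min, hold 5 min. Detection was UV 220 nm with positive ESI Q-TOF (capillary 3300 V, cone 45 V), collision energy 20 eV and xenon as collision gas.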

The test system of series [7] is Liver microsome. In words: Drug level in Sprague-Dawley rat liver microsomes treated with [14C]-rivoglitazone at 20 uM after 2 hrs by radio-HPLC/LC-MS/MS analysis in presence of NADPH-generating system and NADPH-generating system/SAM. It counts as ADME. The gist of the method:
as §1

For a further series, the target named is Cytochrome P450 3A5 (Homo sapiens, UniProt P20815). In words: Activity of human CYP3A5 expressed in microsomes isolated from baculovirus infected insect cell assessed as enzyme-mediated compound formation treated with [14C]-rivoglitazone at 20 uM after 2 hrs by radio-HPLC/LC-MS/MS analysis in presence of NADPH-generating system and NADPH-generating system/SAM. The series is classed as ADME. The gist of the method:
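cDNA-expressed human CYP3A5 in baculovirus-insect-cell microsomes (1 mg/ml protein) was incubated with [¹⁴C]rivoglitazone (20 μM) in 50 mM potassium phosphate (pH 7.4) or 100 mM Tris-HCl (pH 7.5). NADPH-generating system: 2 mM NADP⁺, 20 mM glucose 6-phosphate, 2 units/ml G6PDH, 10 mM MgCl₂. Incubation ran 2 h at 37°C with shaking; insect-cell control supersomes served as control. Acetonitrile stop, supernatant concentrated, then radio-HPLC, LC-MS and LC-MS/MS.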

The target of another series is Cytochrome P450 2C9 (Homo sapiens, UniProt P11712). The experiment in a line: Activity of human CYP2C9 expressed in microsomes isolated from baculovirus infected insect cell assessed as enzyme-mediated compound formation treated with [14C]-rivoglitazone at 20 uM after 2 hrs by radio-HPLC/LC-MS/MS analysis in presence of NADPH-generating system and NADPH-generating system/SAM. The series is classed as ADME.
Sequence of Cytochrome P450 2C9 (P11712 whole entry): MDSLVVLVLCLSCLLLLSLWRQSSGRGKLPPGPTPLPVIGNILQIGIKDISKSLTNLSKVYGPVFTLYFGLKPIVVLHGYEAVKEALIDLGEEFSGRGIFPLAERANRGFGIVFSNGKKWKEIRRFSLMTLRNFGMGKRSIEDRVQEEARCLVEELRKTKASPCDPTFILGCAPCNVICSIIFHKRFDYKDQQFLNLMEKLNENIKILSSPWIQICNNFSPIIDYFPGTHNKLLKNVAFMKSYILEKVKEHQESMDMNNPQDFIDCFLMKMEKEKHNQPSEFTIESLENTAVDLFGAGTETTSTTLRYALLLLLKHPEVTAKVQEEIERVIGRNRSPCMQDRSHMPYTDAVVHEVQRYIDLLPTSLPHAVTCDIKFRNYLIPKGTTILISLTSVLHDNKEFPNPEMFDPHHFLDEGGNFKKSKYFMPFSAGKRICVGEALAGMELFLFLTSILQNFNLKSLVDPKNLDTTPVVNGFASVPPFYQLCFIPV

The target in a further series is Cytochrome P450 2C19 (Homo sapiens, UniProt P33261). In words: Activity of human CYP2C19 expressed in microsomes isolated from baculovirus infected insect cell assessed as enzyme-mediated compound formation treated with [14C]-rivoglitazone at 20 uM after 2 hrs by radio-HPLC/LC-MS/MS analysis in presence of NADPH-generating system and NADPH-generating system/SAM. It counts as ADME. The gist of the method:
(§2)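 Baculovirus/insect-cell microsomes expressing single human CYPs, 1 mg/ml protein, with 50 mM potassium phosphate (pH 7.4) or 100 mM Tris-HCl (pH 7.5). NADPH-generating system: 2 mM NADP⁺, 20 mM glucose 6-phosphate, 2 units/ml G6PDH, 10 mM MgCl₂. [¹⁴C]rivoglitazone at 20 μM, 2 h at 37°C with shaking. Control used insect-cell control supersomes. Stopped with acetonitrile; supernatant concentrated under nitrogen; metabolites analysed by radio-HPLC, LC-MS and LC-MS/MS.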

For series [8], the system named is Hepatocyte (Macaca fascicularis). The experiment in a line: Drug level in monkey hepatocytes treated with [14C]-rivoglitazone at 30 uM after 3 hrs by radio-HPLC/LC-MS/MS analysis in presence of NADPH-generating system and NADPH-generating system/SAM. As to conditions: cynomolgus monkey.
Another series concerns the target T1, Cytochrome P450 2C8 (Homo sapiens, UniProt P10632).
T1 sequence (P10632 whole entry): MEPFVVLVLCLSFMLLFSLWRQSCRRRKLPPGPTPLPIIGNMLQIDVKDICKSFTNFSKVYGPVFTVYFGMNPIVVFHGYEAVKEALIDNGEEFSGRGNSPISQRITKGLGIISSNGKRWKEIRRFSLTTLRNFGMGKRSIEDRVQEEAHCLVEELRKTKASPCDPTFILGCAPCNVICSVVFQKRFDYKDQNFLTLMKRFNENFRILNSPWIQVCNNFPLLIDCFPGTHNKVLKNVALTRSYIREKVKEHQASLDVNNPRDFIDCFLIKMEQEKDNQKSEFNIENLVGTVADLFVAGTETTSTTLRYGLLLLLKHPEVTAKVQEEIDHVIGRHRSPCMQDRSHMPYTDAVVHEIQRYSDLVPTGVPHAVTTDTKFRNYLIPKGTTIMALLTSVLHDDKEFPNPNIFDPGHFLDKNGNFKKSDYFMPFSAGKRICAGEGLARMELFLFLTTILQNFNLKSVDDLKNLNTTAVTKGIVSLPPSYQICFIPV
The experiment in a line: Activity of human CYP2C8 expressed in microsomes isolated from baculovirus infected insect cell assessed as enzyme-mediated compound formation treated with [14C]-rivoglitazone at 20 uM after 2 hrs by radio-HPLC/LC-MS/MS analysis in presence of NADPH-generating system and NADPH-generating system/SAM. It counts as ADME. The gist of the method: as §2

Series [9] has as its system Hepatocyte. The experiment in a line: Drug level in rat hepatocytes treated with [14C]-rivoglitazone at 30 uM after 3 hrs by radio-HPLC/LC-MS/MS analysis in presence of NADPH-generating system and NADPH-generating system/SAM. The series is classed as ADME, cell-based.
Series [10] relates to Liver microsome. The experiment in a line: Drug level in human liver microsomes treated with [14C]-rivoglitazone at 20 uM after 2 hrs by radio-HPLC/LC-MS/MS analysis in presence of NADPH-generating system and NADPH-generating system/SAM. It counts as ADME. The gist of the method: as §1
For a further series, the target named is T2, Cytochrome P450 1A2 (Homo sapiens, UniProt P05177).
T2 sequence (P05177 whole entry): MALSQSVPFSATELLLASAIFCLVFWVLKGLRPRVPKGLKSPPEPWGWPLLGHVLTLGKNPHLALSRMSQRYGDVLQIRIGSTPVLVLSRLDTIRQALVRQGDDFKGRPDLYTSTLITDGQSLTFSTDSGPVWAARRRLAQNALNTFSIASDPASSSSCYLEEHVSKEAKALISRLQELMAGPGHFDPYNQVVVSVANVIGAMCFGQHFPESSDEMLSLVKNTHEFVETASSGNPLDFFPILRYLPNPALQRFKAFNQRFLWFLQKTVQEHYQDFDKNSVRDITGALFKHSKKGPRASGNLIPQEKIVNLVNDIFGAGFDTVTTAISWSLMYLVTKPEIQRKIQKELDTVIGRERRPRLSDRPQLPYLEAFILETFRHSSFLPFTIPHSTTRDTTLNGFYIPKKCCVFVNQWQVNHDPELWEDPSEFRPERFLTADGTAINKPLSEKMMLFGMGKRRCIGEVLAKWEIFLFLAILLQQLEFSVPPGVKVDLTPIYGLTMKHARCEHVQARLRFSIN
In words: Activity of human CYP1A2 expressed in microsomes isolated from baculovirus infected insect cell assessed as enzyme-mediated compound formation treated with [14C]-rivoglitazone at 20 uM after 2 hrs by radio-HPLC/LC-MS/MS analysis in presence of NADPH-generating system and NADPH-generating system/SAM. The series is classed as ADME. The gist of the method:
as §2

Another series deals with Cytochrome P450 3A4 (Homo sapiens, UniProt P08684). The experiment in a line: Activity of human CYP3A4 expressed in microsomes isolated from baculovirus infected insect cell assessed as enzyme-mediated compound formation treated with [14C]-rivoglitazone at 20 uM after 2 hrs by radio-HPLC/LC-MS/MS analysis in presence of NADPH-generating system and NADPH-generating system/SAM. The series is classed as ADME.
Sequence of Cytochrome P450 3A4 (P08684 whole entry): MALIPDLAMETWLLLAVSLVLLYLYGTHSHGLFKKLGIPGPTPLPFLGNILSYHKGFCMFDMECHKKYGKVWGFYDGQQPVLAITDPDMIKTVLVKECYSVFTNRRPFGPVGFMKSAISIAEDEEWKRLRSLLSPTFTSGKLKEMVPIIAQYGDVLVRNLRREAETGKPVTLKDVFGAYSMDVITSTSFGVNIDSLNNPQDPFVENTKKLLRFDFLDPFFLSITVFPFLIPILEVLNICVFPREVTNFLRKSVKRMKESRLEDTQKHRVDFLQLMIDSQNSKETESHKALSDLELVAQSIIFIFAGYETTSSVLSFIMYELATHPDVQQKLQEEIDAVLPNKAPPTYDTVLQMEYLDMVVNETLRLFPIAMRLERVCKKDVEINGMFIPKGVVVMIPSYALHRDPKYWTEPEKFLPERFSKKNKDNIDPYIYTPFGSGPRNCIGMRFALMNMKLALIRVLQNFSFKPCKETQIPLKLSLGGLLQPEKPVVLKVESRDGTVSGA

Series [11] has as its system Hepatocyte. In words: Drug level in human hepatocytes treated with [14C]-rivoglitazone at 30 uM after 3 hrs by radio-HPLC/LC-MS/MS analysis in presence of NADPH-generating system and NADPH-generating system/SAM. The series is classed as ADME, cell-based.
A further series addresses Cytochrome P450 2D6 (Homo sapiens, UniProt P10635). The experiment in a line: Activity of human CYP2D6 expressed in microsomes isolated from baculovirus infected insect cell assessed as enzyme-mediated compound formation treated with [14C]-rivoglitazone at 20 uM after 2 hrs by radio-HPLC/LC-MS/MS analysis in presence of NADPH-generating system and NADPH-generating system/SAM. It counts as ADME.

Series [12] in a line: Drug level in cynomolgus monkey liver microsomes treated with [14C]-rivoglitazone at 20 uM after 2 hrs by radio-HPLC/LC-MS/MS analysis in presence of NADPH-generating system and NADPH-generating system/SAM. The series is classed as ADME, Macaca fascicularis. The gist of the method: as §1

Data on six compounds can be found in ChEMBL document CHEMBL3526048, “In vitro metabolism of rivoglitazone, a novel peroxisome proliferator-activated receptor γ agonist, in rat, monkey, and human liver microsomes and freshly isolated hepatocytes” (Drug Metab Dispos, 2011).

Sequence of Cytochrome P450 3A5 (P20815 whole entry): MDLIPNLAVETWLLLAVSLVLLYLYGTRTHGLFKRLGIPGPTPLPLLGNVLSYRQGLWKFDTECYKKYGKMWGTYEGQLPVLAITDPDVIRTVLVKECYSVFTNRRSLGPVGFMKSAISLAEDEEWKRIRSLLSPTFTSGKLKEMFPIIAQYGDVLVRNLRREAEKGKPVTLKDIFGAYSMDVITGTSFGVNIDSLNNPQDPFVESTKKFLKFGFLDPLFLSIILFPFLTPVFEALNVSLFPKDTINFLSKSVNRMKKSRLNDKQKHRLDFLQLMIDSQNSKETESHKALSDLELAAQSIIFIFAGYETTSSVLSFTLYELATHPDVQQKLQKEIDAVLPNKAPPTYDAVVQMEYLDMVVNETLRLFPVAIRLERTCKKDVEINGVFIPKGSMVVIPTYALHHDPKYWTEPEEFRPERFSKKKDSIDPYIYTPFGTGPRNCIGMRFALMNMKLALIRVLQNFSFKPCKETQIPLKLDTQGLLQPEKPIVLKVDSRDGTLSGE
Sequence of Cytochrome P450 2D6 (P10635 whole entry): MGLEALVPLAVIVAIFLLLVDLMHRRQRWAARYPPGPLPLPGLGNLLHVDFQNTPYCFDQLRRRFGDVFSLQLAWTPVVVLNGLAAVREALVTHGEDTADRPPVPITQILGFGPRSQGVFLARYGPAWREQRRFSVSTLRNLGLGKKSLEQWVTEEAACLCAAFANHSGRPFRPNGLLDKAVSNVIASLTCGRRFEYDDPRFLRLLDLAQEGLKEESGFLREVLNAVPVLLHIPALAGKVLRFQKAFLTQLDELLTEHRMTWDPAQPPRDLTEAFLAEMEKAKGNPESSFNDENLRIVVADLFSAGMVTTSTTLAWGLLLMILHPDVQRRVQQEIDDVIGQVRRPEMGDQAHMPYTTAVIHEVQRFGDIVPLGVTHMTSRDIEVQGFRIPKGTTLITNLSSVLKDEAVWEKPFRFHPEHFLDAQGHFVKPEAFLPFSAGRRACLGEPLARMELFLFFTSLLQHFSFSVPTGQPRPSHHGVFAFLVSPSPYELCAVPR
Sequence of Cytochrome P450 2C19 (P33261 whole entry): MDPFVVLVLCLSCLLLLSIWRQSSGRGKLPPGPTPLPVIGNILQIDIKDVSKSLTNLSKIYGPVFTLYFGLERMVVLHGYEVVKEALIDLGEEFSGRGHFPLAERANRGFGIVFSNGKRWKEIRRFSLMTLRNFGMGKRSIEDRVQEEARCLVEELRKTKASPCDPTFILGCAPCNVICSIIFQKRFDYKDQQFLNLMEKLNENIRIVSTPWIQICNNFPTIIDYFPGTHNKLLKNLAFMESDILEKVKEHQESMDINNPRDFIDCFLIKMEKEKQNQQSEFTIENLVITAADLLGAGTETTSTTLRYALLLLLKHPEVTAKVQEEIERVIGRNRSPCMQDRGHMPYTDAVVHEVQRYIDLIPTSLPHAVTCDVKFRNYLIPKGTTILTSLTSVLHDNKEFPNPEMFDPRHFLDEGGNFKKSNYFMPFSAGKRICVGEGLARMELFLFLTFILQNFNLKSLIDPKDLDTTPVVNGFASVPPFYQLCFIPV

In the case of `COc1ccc2nc(COc3ccc(CC(C(N)=O)[S+](C)[O-])cc3)n(C)c2c1` (configuration not stated), the Drug metabolism entry (in the series on Liver microsome [1]; with Liver microsome [2]; in the series with Hepatocyte [3]; in [4]; in the series with Hepatocyte [5]) was “metabolite_detected” in each case. In addition, the Retention_time in [6] stood at 16.1 min.

Consider `Cn1c(COc2ccc(CC3SC(=O)NC3=O)cc2)nc2ccc(O)cc21` (configuration not stated), for which the Drug metabolism result (in the series on Liver microsome [7]; on Cytochrome P450 3A5; on Cytochrome P450 2C9; on Cytochrome P450 2C19; in [8]; on Cytochrome P450 2C8) was “metabolite_detected” throughout. Moreover, the Drug metabolism result with Hepatocyte [9], with Liver microsome [10], at Cytochrome P450 1A2, on Cytochrome P450 3A4, with Hepatocyte [11] and on Cytochrome P450 2D6 was “metabolite_detected” each time. Moreover, in [12], the Drug metabolism result is recorded as “metabolite_detected”. Besides, the Retention_time in [6] amounted to 19.2 min.

As for `COc1ccc2nc(COc3ccc(CC(S)C(N)=O)cc3)n(C)c2c1` (configuration not stated), the Drug metabolism result in the series with Liver microsome [7], on Cytochrome P450 3A5, on Cytochrome P450 2C9, at Cytochrome P450 2C19, on Cytochrome P450 2C8 and in the series with Liver microsome [10] was “metabolite_detected” each time. Further, the Drug metabolism entry (at Cytochrome P450 1A2; at Cytochrome P450 3A4; at Cytochrome P450 2D6; in series [12]) was “metabolite_detected” in each case. The Retention_time in series [6] is listed as 20.2 min.

With `COc1ccc2nc(COc3ccc(CC4(O)SC(=O)NC4=O)cc3)n(C)c2c1` (configuration not stated), the Drug metabolism entry (with Liver microsome [7]; at Cytochrome P450 3A5; at Cytochrome P450 2C9; at Cytochrome P450 2C19; in series [8]; at Cytochrome P450 2C8) was “metabolite_detected” each time. The Drug metabolism result in the series with Hepatocyte [9], in the series with Liver microsome [10], on Cytochrome P450 1A2, at Cytochrome P450 3A4, with Hepatocyte [11] and on Cytochrome P450 2D6 was “metabolite_detected” in each case. Besides, in series [12], the Drug metabolism entry was “metabolite_detected”. The compound also gave a Retention_time in series [6] of 21.5 min.

With `COc1ccc2nc(COc3ccc(CC(C(N)=O)S(C)(=O)=O)cc3)n(C)c2c1` (configuration not stated), the Drug metabolism result (in the series on Liver microsome [1]; with Liver microsome [2]; in the series on Hepatocyte [3]; in [4]; with Hepatocyte [5]) was “metabolite_detected” throughout. The compound also registered a Retention_time in series [6] of 18.1 min.

For `COc1ccc2nc(COc3ccc(CC(O)C(N)=O)cc3)n(C)c2c1` (configuration not stated), the Drug metabolism entry in the series with Liver microsome [7], at Cytochrome P450 3A5, at Cytochrome P450 2C9, at Cytochrome P450 2C19, at Cytochrome P450 2C8 and in the series with Liver microsome [10] was “metabolite_detected” throughout. Further, the Drug metabolism result (at Cytochrome P450 1A2; at Cytochrome P450 3A4; at Cytochrome P450 2D6; in series [12]) was “metabolite_detected” throughout. This compound also displayed a Retention_time in series [6] of 16.3 min.
